Assay results reported in ChEMBL document CHEMBL2331117 (J Med Chem, 2013).
Active and inactive are the calls of the source. The calls are words filed in the database; no cut-off is given here.

Key:
Mus musculus [1] = assay: In vivo inhibition of mTOR1-mediated phosphorylation of p70S6K at […] in human MCF7 cells xenografted into athymic nude mouse at 100 mg/kg, po after 8 hrs by Western blotting analysis relative to control; format: functional; details: MCF7, 8 h
Mus musculus [2] = assay: In vivo inhibition of mTORC2-mediated phosphorylation of AKT at […] in human MCF7 cells xenografted into athymic nude mouse at 100 mg/kg, po after 24 hrs by Western blotting analysis relative to control; format: functional; details: MCF7, 24 h
In short: (§1)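 MCF-7 cells (DMEM, 10% FBS) were implanted subcutaneously at 5 × 10^6 cells in 50% cold HBSS/50% growth-factor-reduced matrigel into the hindflank of 5−8 week old female nude mice. At tumor size 40−150 mg, mice received a single oral dose of 100 mg/kg. Tumor lysates were pooled per group. Phospho-AKT (S473, T308), p70S6K (T389), S6 (S240/244) and 4E-BP1 (T37/46) were measured by Western blot normalized to α-tubulin.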

Mus musculus [3] = assay: In vivo inhibition of mTORC2-mediated phosphorylation of AKT at serine 473 in human MCF7 cells xenografted into athymic nude mouse at 100 mg/kg, po after 1 hr by Western blotting analysis relative to control; format: functional; details: MCF7, 1 h; in short: as §1
[4] = Plasma concentration in athymic mouse plasma xenografted with human PC3 cells at 100 mg/kg, po after 1 hr; format: ADME, organism-based, PC-3; set-up: dose 100 mg/kg, route oral
Mus musculus [5] = assay: In vivo inhibition of mTORC1-mediated phosphorylation of 4EBP1 at ([…]) in human PC3 cells xenografted into athymic nude mouse at 100 mg/kg, po after 24 hrs by Western blotting analysis relative to control; format: functional; details: PC-3, 24 h
In short: (§2)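 PC-3 cells grown in DMEM with 20% FBS were implanted subcutaneously at 3 × 10^6 cells in ice-cold HBSS into the hindflank of 5−8 week old male nude mice. At tumor size 200−500 mg, mice received a single oral dose of 100 mg/kg. Plasma and tumors were collected at 1, 4, 8, 16, 24 and 32 h. Tumor lysates from each group (n = 5) were pooled. Phospho-proteins were quantified by Western blot and normalized to α-tubulin.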

[6] = molecular target: Serine/threonine-protein kinase mTOR (Homo sapiens) (UniProt P42345); assay: Competitive inhibition of mTOR (unknown origin) in presence of ATP
[7] = Volume of distribution at steady state in cynomolgus monkey at 3 mg/kg, iv; format: ADME, organism-based, Macaca fascicularis; set-up: dose 3 mg/kg, route intravenous; details: in vivo, read-out: Vdss
[8] = Clearance in cynomolgus monkey at 3 mg/kg, iv; format: ADME, organism-based, Macaca fascicularis; set-up: dose 3 mg/kg, route intravenous; details: in vivo
In short: (§3)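 Single-dose PK: female athymic nude mice (10 mg/kg), female CD rats and male beagle dogs (3 mg/kg), male cynomolgus monkeys (3 mg/kg), given iv and by oral gavage. Solution in EPW (5% ethanol/45% PEG400/water), with 1:2 HCl (m/m) for mouse, rat and dog and 1:1.5 HCl (m/m) for monkey. Plasma levels followed over 24 h.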

[9] = Clearance in CD rat at 3 mg/kg, iv; format: ADME, organism-based; set-up: dose 3 mg/kg, route intravenous; details: in vivo; in short: as §3
[10] = Half life in Beagle dog at 3 mg/kg, iv; format: ADME, organism-based, Canis lupus familiaris; set-up: dose 3 mg/kg, route intravenous; details: in vivo; in short: as §3
[11] = AUC (0 to infinity) in CD rat at 3 mg/kg, po; format: ADME, organism-based; set-up: time infinity, dose 3 mg/kg, route oral; details: plasma; in short: as §3
[12] = Cmax in athymic nude mouse at 10 mg/kg, po; format: ADME, organism-based; set-up: dose 10 mg/kg, route oral; details: in vivo; in short: as §3
[13] = Drug uptake in tumor of athymic mouse xenografted with human PC3 cells at 100 mg/kg, po after 32 hrs; format: ADME, organism-based, Neoplasm, PC-3; set-up: dose 100 mg/kg, route oral; details: in vivo, BLD = below limit of detection
In short: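 PC-3 cells (3 × 10⁶, passages 10–14, in ice-cold HBSS) were implanted sc in 5–8 week old male nude mice. Tumors of 200–500 mg received a single oral 100 mg/kg dose. Plasma and tumor were collected at 1, 4, 8, 16, 24 and 32 h and homogenized in buffer. Lysates were pooled per group (n = 5), and phospho-proteins were measured by Western blot normalized to α-tubulin.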

Plasma = assay: Plasma concentration in athymic mouse plasma xenografted with human PC3 cells at 100 mg/kg, po after 24 hrs; format: ADME, organism-based, PC-3; set-up: dose 100 mg/kg, route oral; details: in vivo, BLD = below limit of detection
MCF7 = assay: Antitumor activity against human MCF7 cells xenografted in athymic nude mouse at 100 mg/kg, po qd for 14 days relative to control; format: functional
In short: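 Female athymic nude (NCr) mice, 5–8 weeks old, bearing subcutaneous MCF-7 tumors staged at 100–200 mg. Compound given orally qd for 14 days at 50 or 100 mg/kg as a solution/fine suspension in water with a 1:1 molar ratio of 1 N HCl. Caliper tumor mass = length × width²/2, measured twice weekly; body mass recorded daily.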

[14] = Drug uptake in tumor of athymic mouse xenografted with human MCF7 cells at 100 mg/kg, po after 32 hrs; format: ADME, organism-based, Neoplasm; set-up: dose 100 mg/kg, route oral; details: read-out: Drug uptake
[15] = Metabolic stability in rat liver microsomes after 30 mins; format: ADME, Microsome; details: read-out: Stability
[16] = Metabolic stability in monkey liver microsomes after 30 mins; format: ADME, Macaca mulatta, Microsome; details: rhesus monkey, read-out: Stability
[17] = Plasma concentration in mouse at 100 mg/kg, po after 4 hrs; format: ADME, organism-based; set-up: dose 100 mg/kg, route oral
[18] = molecular target: Proto-oncogene tyrosine-protein kinase Src (Homo sapiens, UniProt P12931); assay: Inhibition of SRC (unknown origin)
[19] = molecular target: Serine/threonine-protein kinase pim-1 (Homo sapiens, UniProt P11309); assay: Inhibition of PIM1 (unknown origin)
[20] = molecular target: Platelet-derived growth factor receptor beta (Homo sapiens, UniProt P09619); assay: Inhibition of PDGFRbeta (unknown origin)
Mus musculus [21] = assay: In vivo inhibition of mTORC1-mediated phosphorylation of pS6 at (serine 240/244) in human PC3 cells xenografted into athymic nude mouse at 100 mg/kg, po after 16 hrs by Western blotting analysis relative to control; format: functional; details: PC-3, 16 h; in short: as §2
Mus musculus [22] = assay: In vivo inhibition of mTORC1-mediated phosphorylation of p70S6K at […] in human PC3 cells xenografted into athymic nude mouse at 100 mg/kg, po after 16 hrs by Western blotting analysis relative to control; format: functional; details: PC-3, 16 h; in short: as §2
Mus musculus [23] = assay: In vivo inhibition of mTORC2-mediated phosphorylation of AKT at serine 473 in human PC3 cells xenografted into athymic nude mouse at 100 mg/kg, po after 16 hrs by Western blotting analysis relative to control; format: functional; details: PC-3, 16 h; in short: as §2
Mus musculus [24] = assay: In vivo inhibition of mTORC2-mediated phosphorylation of AKT at serine 473 in human PC3 cells xenografted into athymic nude mouse at 100 mg/kg, po after 8 hrs by Western blotting analysis relative to control; format: functional; details: PC-3, 8 h; in short: as §2
Mus musculus [25] = assay: Inhibition of mTORC2-mediated phosphorylation of AKT at serine 473 in human PC3 cells xenografted into athymic nude mouse at 100 mg/kg, po after 1 hr by Western blotting analysis relative to control; format: functional; details: PC-3, 1 h
In short: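 PC-3 cells (3 × 10^6, in ice-cold HBSS) were implanted subcutaneously in the hindflank of 5–8 week old male nude mice. At 200–500 mg tumour size, mice received a single oral dose. Tumours were collected at set times after dosing, homogenised and pooled per group (n=5). pAKT S473 was measured by Western blot and normalised to α-tubulin.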

Chain of Platelet-derived growth factor receptor beta (P09619 whole entry): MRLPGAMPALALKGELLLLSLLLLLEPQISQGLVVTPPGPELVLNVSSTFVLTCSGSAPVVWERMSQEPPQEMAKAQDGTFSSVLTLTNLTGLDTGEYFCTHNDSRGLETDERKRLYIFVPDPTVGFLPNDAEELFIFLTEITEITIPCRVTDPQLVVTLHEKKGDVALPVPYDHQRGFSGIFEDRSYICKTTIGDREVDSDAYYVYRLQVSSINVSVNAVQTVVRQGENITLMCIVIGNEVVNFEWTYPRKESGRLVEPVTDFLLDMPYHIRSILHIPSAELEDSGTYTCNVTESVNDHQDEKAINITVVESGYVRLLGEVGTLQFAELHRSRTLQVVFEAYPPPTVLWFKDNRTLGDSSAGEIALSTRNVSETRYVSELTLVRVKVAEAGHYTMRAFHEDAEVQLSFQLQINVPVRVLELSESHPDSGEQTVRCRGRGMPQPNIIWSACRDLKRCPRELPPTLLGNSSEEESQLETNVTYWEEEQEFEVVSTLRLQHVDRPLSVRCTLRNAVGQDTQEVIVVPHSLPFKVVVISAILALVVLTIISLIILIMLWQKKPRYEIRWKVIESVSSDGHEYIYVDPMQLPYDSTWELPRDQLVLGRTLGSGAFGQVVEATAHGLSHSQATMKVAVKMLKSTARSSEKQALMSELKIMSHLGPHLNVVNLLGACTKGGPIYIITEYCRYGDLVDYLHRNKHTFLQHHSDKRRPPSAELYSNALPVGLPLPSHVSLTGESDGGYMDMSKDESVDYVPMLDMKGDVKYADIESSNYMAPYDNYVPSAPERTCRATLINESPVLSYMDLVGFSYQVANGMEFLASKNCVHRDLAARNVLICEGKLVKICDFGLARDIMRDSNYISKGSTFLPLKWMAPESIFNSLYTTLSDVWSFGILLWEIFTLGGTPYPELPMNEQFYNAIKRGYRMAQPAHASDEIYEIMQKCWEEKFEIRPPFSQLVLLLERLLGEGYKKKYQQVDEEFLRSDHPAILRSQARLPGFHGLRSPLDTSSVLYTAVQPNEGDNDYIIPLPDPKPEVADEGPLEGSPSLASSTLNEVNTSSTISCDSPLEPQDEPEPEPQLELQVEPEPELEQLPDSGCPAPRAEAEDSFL
Chain of Serine/threonine-protein kinase pim-1 (P11309 whole entry): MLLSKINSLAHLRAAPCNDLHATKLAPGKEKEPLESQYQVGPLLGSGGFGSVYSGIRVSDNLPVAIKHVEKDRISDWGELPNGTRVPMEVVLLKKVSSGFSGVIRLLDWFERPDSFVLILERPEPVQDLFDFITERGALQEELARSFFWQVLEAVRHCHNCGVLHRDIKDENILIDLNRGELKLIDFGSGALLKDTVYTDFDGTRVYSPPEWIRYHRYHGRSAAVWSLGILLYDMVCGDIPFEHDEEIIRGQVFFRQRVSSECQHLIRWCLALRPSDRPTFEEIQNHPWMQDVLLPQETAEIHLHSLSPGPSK
Chain of Proto-oncogene tyrosine-protein kinase Src (P12931 2-536 limits assumed): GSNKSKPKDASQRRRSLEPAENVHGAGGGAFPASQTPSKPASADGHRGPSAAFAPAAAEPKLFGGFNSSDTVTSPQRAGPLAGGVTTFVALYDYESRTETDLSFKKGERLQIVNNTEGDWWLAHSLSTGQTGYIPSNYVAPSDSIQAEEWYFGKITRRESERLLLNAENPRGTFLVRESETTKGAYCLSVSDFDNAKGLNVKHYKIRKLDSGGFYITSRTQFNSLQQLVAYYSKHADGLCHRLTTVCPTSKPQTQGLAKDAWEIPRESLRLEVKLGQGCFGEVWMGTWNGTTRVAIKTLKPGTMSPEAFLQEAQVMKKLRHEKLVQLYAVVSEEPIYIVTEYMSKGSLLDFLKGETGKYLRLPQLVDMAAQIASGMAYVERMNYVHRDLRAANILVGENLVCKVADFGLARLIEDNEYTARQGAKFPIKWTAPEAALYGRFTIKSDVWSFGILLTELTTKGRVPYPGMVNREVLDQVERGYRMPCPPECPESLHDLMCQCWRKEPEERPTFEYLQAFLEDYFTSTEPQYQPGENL

Cc1c(C(=O)N2CCOc3ccc(-c4ccc(N)nc4)cc3C2)ccc(S(C)(=O)=O)c1F
inhibition in vivo at 100 mg/kg (Mus musculus [1]): 81%
inhibition in vivo at 100 mg/kg (Mus musculus [2]): -39%
inhibition in vivo at 100 mg/kg (Mus musculus [3]): 93%
concentration at 1 h [4]: 32.6 µM
inhibition in vivo at 100 mg/kg (Mus musculus [5]): 19%
inhibition [6]: Active
Vd [7]: 6.42 L/kg
clearance [8]: 84.2 mL/min/kg
clearance [9]: 21.2 mL/min/kg
half-life [10]: 6.11 h
AUC(0-inf) [11]: 0.952 µM·h
Cmax [12]: 1.3 µM
Drug uptake [13]: BLD
Cp (Plasma): BLD
Activity (MCF7): 40%
concentration at 32 h [14]: 0.1 µM
remaining at 0.5 h [15]: 78%
remaining at 0.5 h [16]: 65%
concentration at 4 h [17]: 17.8 µM
IC50 [18]: > 3.5 µM
IC50 [19]: > 3.5 µM
IC50 [20]: > 3.5 µM
inhibition in vivo at 100 mg/kg (Mus musculus [21]): 71%
inhibition in vivo at 100 mg/kg (Mus musculus [22]): 66%
inhibition in vivo at 100 mg/kg (Mus musculus [23]): 55%
inhibition in vivo at 100 mg/kg (Mus musculus [24]): 83%
inhibition in vivo at 100 mg/kg (Mus musculus [25]): 88%
